The values below come from ChEMBL document CHEMBL1255285, “Spontaneous deletion of the methicillin resistance determinant, mecA, partially compensates for the fitness cost associated with high-level vancomycin resistance in Staphylococcus aureus” (2008).

In general, MIC refers to the least concentration at which growth counts as inhibited. A high value points to a less susceptible organism.

What all share (assay type): functional
The test system of test [1] is Staphylococcus aureus. The test is described as follows: Antimicrobial activity against homotypic oxacillin resistant and vancomycin resistant Staphylococcus aureus isolate 5836V32 by broth microdilution method. The gist of the method:
(§1)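 Broth microdilution MIC in cation-adjusted Mueller-Hinton broth per CLSI (formerly NCCLS) guidelines. Strains were routinely grown in brain heart infusion broth or agar at 37°C with shaking at 220 rpm. Vancomycin-passaged derivatives were raised by serial broth passage through 0.5 to 32 µg/ml vancomycin, then maintained on BHI agar with 32 µg/ml vancomycin.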
(Dilution methods test growth across graded concentrations, often in twofold steps.)

The test system of test [2] is Staphylococcus aureus. The test can be described thus: Antimicrobial activity against homotypic oxacillin resistant and vancomycin resistant Staphylococcus aureus isolate 5827V32 by broth microdilution method. The gist of the method:
as §1

Test [3] concerns Staphylococcus aureus. The test can be described thus: Antimicrobial activity against oxacillin sensitive and vancomycin resistant Staphylococcus aureus isolate 5836VR by broth microdilution method. The gist of the method:
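MIC by broth microdilution in cation-adjusted Mueller-Hinton broth, following CLSI (formerly NCCLS) guidelines. The isolate came from an MRSA parent passaged in broth through stepwise vancomycin (0.5 to 32 µg/ml). It was then kept on BHI agar with 32 µg/ml vancomycin and selected as unable to grow on 6 µg/ml oxacillin. Routine growth was in BHI at 37°C.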

In test [4] the test system is Staphylococcus aureus. The test can be described thus: Antimicrobial activity against heterotypic oxacillin resistant and vancomycin intermediate resistant Staphylococcus aureus isolate 5836 by broth microdilution method. A digest of the protocol: as §1
Test [5] deals with Staphylococcus aureus. The test is described as follows: Antimicrobial activity against homotypic oxacillin resistant Staphylococcus aureus isolate 450MHomo by broth microdilution method. The gist of the method: as §1
The subject of test [6] is Staphylococcus aureus. The test can be described thus: Antimicrobial activity against oxacillin sensitive Staphylococcus aureus isolate 450MHomoex with SCCmec excised genotype by broth microdilution method. A digest of the protocol:
as §1

For test [7], the system named is Staphylococcus aureus. The test can be described thus: Antimicrobial activity against oxacillin sensitive and vancomycin resistant Staphylococcus aureus isolate VP32 by broth microdilution method. A digest of the protocol: as §1
The test system of test [8] is Staphylococcus aureus. The test can be described thus: Antimicrobial activity against homotypic oxacillin resistant and vancomycin sensitive Staphylococcus aureus isolate 3130 by broth microdilution method. The gist of the method:
as §1

Test [9] relates to Staphylococcus aureus. The test can be described thus: Antimicrobial activity against homotypic oxacillin resistant and vancomycin resistant Staphylococcus aureus isolate 3130V32 by broth microdilution method. A digest of the protocol:
as §1

Test [10] deals with Staphylococcus aureus. The test can be described thus: Antimicrobial activity against oxacillin sensitive and vancomycin resistant Staphylococcus aureus isolate 3130VR by broth microdilution method. A digest of the protocol:
as §1

The test system of test [11] is Staphylococcus aureus. The test can be described thus: Antimicrobial activity against oxacillin sensitive and tetracycline and vancomycin resistant Staphylococcus aureus isolate 3130V32deltamecA with mecA::tetM genotype by broth microdilution method. The gist of the method: as §1
For test [12], the system named is Staphylococcus aureus. The test can be described thus: Antimicrobial activity against oxacillin sensitive and tetracycline resistant Staphylococcus aureus isolate 450MHomodeltamecA with mecA::tetM genotype by broth microdilution method. A digest of the protocol: as §1
The subject of test [13] is Staphylococcus aureus. The test is described as follows: Antimicrobial activity against homotypic oxacillin resistant and vancomycin intermediate resistant Staphylococcus aureus isolate 5827 by broth microdilution method. A digest of the protocol:
as §1

In brackets after ≈: the same amount, converted by molar mass.

Turning to `Cc1onc(-c2ccccc2)c1C(=O)N[C@@H]1C(=O)N2[C@@H]1SC(C)(C)[C@@H]2C(=O)O` [OXACILLIN], the MIC with Staphylococcus aureus [1] is greater than 8 µg/mL; in the test on Staphylococcus aureus [2], greater than 8 µg/mL; with Staphylococcus aureus [3] it was 0.25 µg/mL (≈ 0.623 µM); against Staphylococcus aureus [4], greater than 8 µg/mL; in the test on Staphylococcus aureus [5] it was greater than 8 µg/mL; with Staphylococcus aureus [6] it was 0.5 µg/mL (≈ 1.25 µM). The MIC in the test with Staphylococcus aureus [7] was 0.5 µg/mL (≈ 1.25 µM); in the test with Staphylococcus aureus [8], greater than 8 µg/mL; against Staphylococcus aureus [9] it was greater than 8 µg/mL; in the test with Staphylococcus aureus [10] it was 0.5 µg/mL (≈ 1.25 µM); in the test with Staphylococcus aureus [11] it was 0.5 µg/mL (≈ 1.25 µM); against Staphylococcus aureus [12], 0.5 µg/mL (≈ 1.25 µM). For the same molecule, in the test on Staphylococcus aureus [13], the minimum inhibitory concentration (MIC) was greater than 8 µg/mL.
With `CN[C@H](CC(C)C)C(=O)N[C@H]1C(=O)N[C@@H](CC(N)=O)C(=O)N[C@H]2C(=O)N[C@H]3C(=O)N[C@H](C(=O)N[C@H](C(=O)O)c4cc(O)cc(O)c4-c4cc3ccc4O)[C@H](O)c3ccc(c(Cl)c3)Oc3cc2cc(c3O[C@@H]2O[C@H](CO)[C@@H](O)[C@H](O)[C@H]2O[C@H]2C[C@](C)(N)[C@H](O)[C@H](C)O2)Oc2ccc(cc2Cl)[C@H]1O` [VANCOMYCIN], the MIC amounted to 32 µg/mL (≈ 22.1 µM) against Staphylococcus aureus [1]; 32 µg/mL (≈ 22.1 µM) in the test on Staphylococcus aureus [2]; 32 µg/mL (≈ 22.1 µM) against Staphylococcus aureus [3]; 8 µg/mL (≈ 5.52 µM) against Staphylococcus aureus [4]; 32 µg/mL (≈ 22.1 µM) in the test on Staphylococcus aureus [7]; 32 µg/mL (≈ 22.1 µM) against Staphylococcus aureus [9]. The MIC against Staphylococcus aureus [10] and in the test on Staphylococcus aureus [11] was 32 µg/mL (≈ 22.1 µM) in each case.
